From article PMC2825290 (ACS chemical biology, 2010)
Entries after “also recorded” stand apart in the source; their conditions may differ.

Tests used:
[1] = system: intersomitic vessel (ISV) formation in Tg(Fli:EGFP)y1 embryos (VEGFR-2 inhibition); assay: Zebrafish intersomitic vessel; assay type: in vivo; details: for Effect on ISV formation (words, no concentration given): ISV visualized at 48-hpf
zebrafish embryos = assay: Zebrafish embryo nonspecific toxicity; details: for Early lethality at 20 μM: administered at 3-hpf
[2] = system: dorsoventral (DV) axis of zebrafish embryos (BMPR-I inhibition); assay: Zebrafish embryo dorsalization; assay type: in vivo; details: for Dorsalization (EC100, μM): zebrafish embryos treated from 3-hpf, concentration when 100% of treated embryos are severely dorsalized, at least 20 embryos per condition
[3] = system: VEGF-stimulated Flk1 phosphorylation; assay: Western blot, VEGF-stimulated Flk1 phosphorylation in BAEC; assay type: cell-based, bovine
[4] = biological target: human platelet-derived growth factor receptor-β (PDGFRβ) (Homo sapiens, UniProt P09619); assay: In vitro kinase assay PDGFRβ; assay type: biochemical; details: purified human enzyme, 10 μM ATP
Sequence of human platelet-derived growth factor receptor-β (PDGFRβ) (P09619 33-1106): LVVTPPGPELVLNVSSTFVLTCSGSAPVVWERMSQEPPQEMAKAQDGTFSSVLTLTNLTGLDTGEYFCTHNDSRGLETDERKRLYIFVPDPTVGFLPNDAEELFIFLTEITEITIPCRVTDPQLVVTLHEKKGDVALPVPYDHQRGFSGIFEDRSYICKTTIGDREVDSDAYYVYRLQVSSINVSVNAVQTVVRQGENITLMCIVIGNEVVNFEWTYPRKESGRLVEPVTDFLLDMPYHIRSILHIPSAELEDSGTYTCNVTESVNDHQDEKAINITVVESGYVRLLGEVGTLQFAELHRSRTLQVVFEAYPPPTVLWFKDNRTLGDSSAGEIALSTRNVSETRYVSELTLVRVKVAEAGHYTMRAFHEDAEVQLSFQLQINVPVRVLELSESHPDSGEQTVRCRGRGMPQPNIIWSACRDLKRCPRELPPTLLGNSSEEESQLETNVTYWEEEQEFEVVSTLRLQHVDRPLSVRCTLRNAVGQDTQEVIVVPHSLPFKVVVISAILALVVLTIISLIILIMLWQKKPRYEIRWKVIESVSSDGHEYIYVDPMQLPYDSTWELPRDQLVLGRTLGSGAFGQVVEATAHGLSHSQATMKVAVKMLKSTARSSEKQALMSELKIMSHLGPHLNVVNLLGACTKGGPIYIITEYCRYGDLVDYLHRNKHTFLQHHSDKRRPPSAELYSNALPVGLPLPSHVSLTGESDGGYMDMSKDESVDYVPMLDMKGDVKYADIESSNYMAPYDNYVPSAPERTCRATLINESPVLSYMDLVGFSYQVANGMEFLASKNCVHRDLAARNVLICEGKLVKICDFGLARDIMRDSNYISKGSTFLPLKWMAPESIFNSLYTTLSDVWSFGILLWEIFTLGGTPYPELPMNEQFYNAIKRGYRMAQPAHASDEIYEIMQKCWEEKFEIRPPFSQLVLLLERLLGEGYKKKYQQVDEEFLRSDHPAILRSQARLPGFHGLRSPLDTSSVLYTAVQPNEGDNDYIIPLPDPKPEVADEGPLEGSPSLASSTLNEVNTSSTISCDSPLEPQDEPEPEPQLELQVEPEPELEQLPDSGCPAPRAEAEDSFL

[5] = system: BMP4-induced p38 MAPK phosphorylation; assay: Western blot, BMP4-induced p38 MAPK phosphorylation in HEK293 cells; assay type: cell-based
Summary of the method: (§1)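 Confluent HEK293 cells were serum-starved, then pretreated with the test compound or DMSO for 30 min. They were then stimulated for 30 min with Activin-A at 40 ng/ml (p-Smad2) or BMP4 at 50 ng/ml (p-p38 MAPK). Cells were lysed with protease and phosphatase inhibitors, and lysates were run on SDS-PAGE and transferred to PVDF. Phospho-proteins were detected by infrared-dye secondary antibodies.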

[6] = biological target: human VEGF type-II receptor (KDR/Flk-1/VEGFR2) (Homo sapiens, UniProt P35968); assay: In vitro kinase assay KDR; assay type: biochemical
Sequence of human VEGF type-II receptor (KDR/Flk-1/VEGFR2) (P35968 20-1356): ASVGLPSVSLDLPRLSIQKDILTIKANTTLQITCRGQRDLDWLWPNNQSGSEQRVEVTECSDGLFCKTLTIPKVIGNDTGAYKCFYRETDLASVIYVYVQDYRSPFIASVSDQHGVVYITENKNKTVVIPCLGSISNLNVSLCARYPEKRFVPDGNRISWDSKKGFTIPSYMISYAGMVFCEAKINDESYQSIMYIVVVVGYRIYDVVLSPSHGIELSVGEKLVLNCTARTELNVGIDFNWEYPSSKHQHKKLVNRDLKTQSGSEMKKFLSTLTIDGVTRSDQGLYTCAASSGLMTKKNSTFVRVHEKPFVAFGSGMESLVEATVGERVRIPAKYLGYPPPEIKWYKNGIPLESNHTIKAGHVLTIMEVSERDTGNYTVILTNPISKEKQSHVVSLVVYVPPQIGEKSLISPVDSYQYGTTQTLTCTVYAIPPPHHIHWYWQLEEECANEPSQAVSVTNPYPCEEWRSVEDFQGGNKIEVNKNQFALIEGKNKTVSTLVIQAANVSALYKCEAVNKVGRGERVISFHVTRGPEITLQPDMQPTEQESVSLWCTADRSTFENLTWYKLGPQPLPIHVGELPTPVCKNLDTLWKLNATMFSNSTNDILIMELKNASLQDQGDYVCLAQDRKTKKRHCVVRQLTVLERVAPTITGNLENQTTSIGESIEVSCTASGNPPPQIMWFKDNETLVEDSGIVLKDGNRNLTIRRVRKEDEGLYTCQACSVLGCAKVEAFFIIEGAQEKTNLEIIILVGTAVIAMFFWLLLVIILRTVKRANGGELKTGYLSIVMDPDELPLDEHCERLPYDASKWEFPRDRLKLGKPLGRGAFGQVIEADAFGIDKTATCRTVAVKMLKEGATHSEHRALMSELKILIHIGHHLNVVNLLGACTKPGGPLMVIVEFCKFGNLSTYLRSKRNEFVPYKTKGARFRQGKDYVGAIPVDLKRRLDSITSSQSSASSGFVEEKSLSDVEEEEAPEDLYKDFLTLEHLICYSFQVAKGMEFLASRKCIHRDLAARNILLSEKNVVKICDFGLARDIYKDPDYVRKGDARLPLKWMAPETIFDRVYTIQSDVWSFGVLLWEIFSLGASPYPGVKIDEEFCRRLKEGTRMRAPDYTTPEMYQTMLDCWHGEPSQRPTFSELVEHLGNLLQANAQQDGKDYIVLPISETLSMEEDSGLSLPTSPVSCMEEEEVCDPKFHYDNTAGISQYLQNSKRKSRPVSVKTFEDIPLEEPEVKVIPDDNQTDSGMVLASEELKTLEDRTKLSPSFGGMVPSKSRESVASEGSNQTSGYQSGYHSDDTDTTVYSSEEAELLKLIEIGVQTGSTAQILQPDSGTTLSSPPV

caALK6 = assay: BMP reporter subtype analysis, caALK6; assay type: cell-based; details: C2C12BRA cells transfected with constitutively active ALK6
caALK3 = caALK3 (Homo sapiens, UniProt P36894, Q233D); assay: BMP reporter subtype analysis, caALK3; assay type: cell-based
Sequence of caALK3 (P36894 24-532 Q233D): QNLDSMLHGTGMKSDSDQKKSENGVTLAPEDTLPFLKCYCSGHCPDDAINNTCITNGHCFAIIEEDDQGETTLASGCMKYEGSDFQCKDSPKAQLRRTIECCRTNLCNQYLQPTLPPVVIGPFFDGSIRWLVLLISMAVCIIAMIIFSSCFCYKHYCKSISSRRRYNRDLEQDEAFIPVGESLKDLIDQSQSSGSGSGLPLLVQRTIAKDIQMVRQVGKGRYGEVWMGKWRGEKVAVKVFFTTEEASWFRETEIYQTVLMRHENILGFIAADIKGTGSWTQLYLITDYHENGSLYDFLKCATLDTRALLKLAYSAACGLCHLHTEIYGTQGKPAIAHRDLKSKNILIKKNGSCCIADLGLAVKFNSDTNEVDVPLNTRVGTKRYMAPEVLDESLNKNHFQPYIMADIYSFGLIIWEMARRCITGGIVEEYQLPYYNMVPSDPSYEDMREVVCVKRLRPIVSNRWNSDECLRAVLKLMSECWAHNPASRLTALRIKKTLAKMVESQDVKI

[7] = biological target: T1, human TGFβ type-I receptor activin receptor-like kinase 5 (Alk5/TGFβR1) (Homo sapiens, UniProt P36897); assay: In vitro kinase assay ALK5; assay type: biochemical; details: purified human enzyme, 10 μM ATP
T1 sequence (P36897 34-503): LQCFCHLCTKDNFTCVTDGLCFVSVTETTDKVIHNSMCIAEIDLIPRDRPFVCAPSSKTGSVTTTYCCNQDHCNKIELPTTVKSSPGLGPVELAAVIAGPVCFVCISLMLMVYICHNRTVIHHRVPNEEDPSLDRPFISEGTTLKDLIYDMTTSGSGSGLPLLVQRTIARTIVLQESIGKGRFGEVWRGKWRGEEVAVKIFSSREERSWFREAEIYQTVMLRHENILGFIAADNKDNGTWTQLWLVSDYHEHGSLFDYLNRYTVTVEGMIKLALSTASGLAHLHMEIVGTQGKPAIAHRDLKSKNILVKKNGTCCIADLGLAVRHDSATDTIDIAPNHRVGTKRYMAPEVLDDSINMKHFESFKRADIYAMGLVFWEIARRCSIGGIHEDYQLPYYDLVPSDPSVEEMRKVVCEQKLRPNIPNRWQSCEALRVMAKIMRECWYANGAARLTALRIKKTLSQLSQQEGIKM

[8] = system: Activin A-induced Smad2 phosphorylation; assay: Western blot, Activin A-induced Smad2 phosphorylation in HEK293 cells; assay type: cell-based; details: Activin-A 40 ng/ml
Summary of the method: as §1

[9] = system: BMP4-induced Smad 1/5/8 phosphorylation; assay: Western blot, BMP4-induced Smad1/5/8 phosphorylation in HEK293 cells; assay type: cell-based; details: BMP4 50 ng/ml
[10] = biological target: human AMP-activated protein kinase (AMPK/A1/B1/G1) (Homo sapiens, UniProt Q13131); assay: In vitro kinase assay AMPK; assay type: biochemical; details: purified human enzyme, 10 μM ATP
Sequence of human AMP-activated protein kinase (AMPK/A1/B1/G1) (Q13131 whole entry): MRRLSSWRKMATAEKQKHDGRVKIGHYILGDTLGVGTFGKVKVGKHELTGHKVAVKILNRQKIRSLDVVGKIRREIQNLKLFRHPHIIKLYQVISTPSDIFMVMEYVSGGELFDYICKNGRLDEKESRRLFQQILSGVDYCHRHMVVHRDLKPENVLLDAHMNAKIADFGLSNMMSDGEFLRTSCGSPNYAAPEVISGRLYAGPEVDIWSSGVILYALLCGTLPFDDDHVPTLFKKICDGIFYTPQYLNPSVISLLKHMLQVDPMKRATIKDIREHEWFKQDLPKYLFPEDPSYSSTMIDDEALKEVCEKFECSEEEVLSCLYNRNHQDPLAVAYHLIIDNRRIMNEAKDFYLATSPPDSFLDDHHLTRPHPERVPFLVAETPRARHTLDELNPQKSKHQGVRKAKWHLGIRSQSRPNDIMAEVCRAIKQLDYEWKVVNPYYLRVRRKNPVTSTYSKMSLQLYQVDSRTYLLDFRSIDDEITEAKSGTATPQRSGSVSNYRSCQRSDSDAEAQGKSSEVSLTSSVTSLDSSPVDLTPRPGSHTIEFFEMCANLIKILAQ
Sequence of human AMP-activated protein kinase (AMPK/A1/B1/G1) (Q9Y478 whole entry partner): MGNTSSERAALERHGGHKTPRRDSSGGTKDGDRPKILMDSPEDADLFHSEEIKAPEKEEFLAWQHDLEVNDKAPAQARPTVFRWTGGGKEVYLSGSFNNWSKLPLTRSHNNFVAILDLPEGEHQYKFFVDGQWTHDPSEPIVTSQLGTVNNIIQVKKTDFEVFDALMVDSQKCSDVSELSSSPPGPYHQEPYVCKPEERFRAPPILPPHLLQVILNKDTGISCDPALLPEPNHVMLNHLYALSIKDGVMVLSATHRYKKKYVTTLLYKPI
Sequence of human AMP-activated protein kinase (AMPK/A1/B1/G1) (P54619 whole entry partner): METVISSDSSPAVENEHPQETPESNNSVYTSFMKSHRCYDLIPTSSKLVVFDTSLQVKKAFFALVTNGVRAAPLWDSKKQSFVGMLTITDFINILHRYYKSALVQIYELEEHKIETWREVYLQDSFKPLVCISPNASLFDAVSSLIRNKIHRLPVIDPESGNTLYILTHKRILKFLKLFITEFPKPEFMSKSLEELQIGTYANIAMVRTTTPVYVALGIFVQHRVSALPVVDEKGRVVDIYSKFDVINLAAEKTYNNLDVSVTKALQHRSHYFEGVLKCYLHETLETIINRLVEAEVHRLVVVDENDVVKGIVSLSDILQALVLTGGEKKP

[11] = system: BMP-responsive C2C12BRA cells (Id1 promoter-firefly luciferase reporter), BMP4; assay: BMP-responsive luciferase reporter assay; assay type: cell-based; details: read-out: IC50 in BMP-responsive luciferase reporter assay
[12] = system: human umbilical vein endothelial cells (HUVEC); assay: Endothelial tubule formation; assay type: cell-based; details: 15hr incubation
Summary of the method: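 HUVECs were maintained in EGM-2 on 0.2% gelatin-coated dishes. 1.5 ×10^4 cells were plated on wells pre-coated with extracellular matrix gel and treated with the test compound or DMSO. After 15 hr incubation, tubular network formation was examined by inverted light microscopy.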

[13] = system: VEGF-induced phosphorylation of AKT; assay: Western blot, VEGF-stimulated Akt phosphorylation in BAEC; assay type: cell-based, bovine
Summary of the method: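 Bovine aortic endothelial cells were grown in DMEM with 10% FBS on 0.2% gelatin-coated dishes. Confluent cells were serum-starved for 18–24 hrs, treated with the test compound or DMSO for 30 min, then stimulated for 8 min with 50 ng/ml VEGF165. Lysates, prepared with protease and phosphatase inhibitors, were immunoblotted for p-AKT and total AKT with infrared-dye detection.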

## c1cc(-c2cnn3cc(-c4ccc(OCCN5CCCCC5)cc4)cnc23)ccn1 [DM, dorsomorphin, reference compound]
[1]; administered at 12-hpf
  Effect on ISV formation at 10 μM: blocked intersomitic vessel (ISV) formation
[1]; administered at 12-hpf, listed as dorsomorphin
  Effect on ISV formation at 10 μM: completely inhibited ISV formation
Zebrafish embryos
  Early lethality at 20 μM: substantial early lethality
[2]; 2 μM, administered at 3-hpf
  Dorsalization at 2 μM: dorsalized zebrafish embryos
[3]; 50ng/ml VEGF165
  Effect on VEGF-stimulated Flk1 phosphorylation: suppressed VEGF-dependent Flk1 phosphorylation in a dose-dependent manner
[3]; 50ng/ml VEGF165, listed as dorsomorphin
  Effect on VEGF-stimulated Flk1 phosphorylation: inhibited the VEGF-stimulated Flk1 phosphorylation in a dose-dependent manner

## CC(C)Oc1ccc(-c2cnc3c(-c4ccnc5ccccc45)cnn3c2)cc1 [DMH1, 4-(6-(4-isopropoxyphenyl)pyrazolo[1,5-a]pyrimidin-3-yl)quinoline]
[4]
  IC50 PDGFRβ: without any detectable inhibition
[1]; 100 μM, treated from 12-hpf
  Effect on ISV formation at 100 μM: no effect on ISV formation
[1]; administered at 12-hpf
  Effect on ISV formation (words, no concentration given): did not have any detectible effect on ISV formation
[2]; 0.2 μM, treated from 3-hpf
  Dorsalization at 0.2 μM: caused severe dorsalization
[3]; 50ng/ml VEGF165
  Effect on VEGF-stimulated Flk1 phosphorylation: no effect on VEGF-induced Flk1 phosphorylation
[5]
  Effect on BMP4-induced p38 MAPK phosphorylation: no effect
[6]
  IC50: > 30 µM
[6]; purified human enzyme, 10 μM ATP
  IC50 KDR (VEGFR2): without any detectable inhibition
caALK6
  Effect on signaling by caALK6: negligible effect on signaling by caALK6
caALK3
  IC50: < 500 nM
[7]
  IC50 ALK5 (TGFβR-I): without any detectable inhibition
[8]
  Effect on Activin A-induced Smad2 phosphorylation: no effect
[9]
  Effect on BMP-induced Smad1/5/8 activation: selectively inhibited the BMP-induced Smad1/5/8 activation; also recorded: blocked BMP4-induced Smad 1/5/8 phosphorylation
[10]
  IC50 AMPK: without any detectable inhibition
[11]
  IC50: ~100 nM

## c1ccc2c(-c3cnn4cc(-c5ccc(OCCN6CCOCC6)cc5)cnc34)ccnc2c1 [DMH2, 4-(2-(4-(3-(quinolin-4-yl)pyrazolo[1,5-a]pyrimidin-6-yl)phenoxy)ethyl)morpholine]
[1]; administered at 12-hpf
  Effect on ISV formation (words, no concentration given): did not have any detectible effect on ISV formation
Zebrafish embryos; at higher concentrations
  Nonspecific developmental effects: caused nonspecific developmental effects at higher concentrations
[2]
  Dorsalization (EC100, μM): ~0.1 µM
[11]
  IC50: ~20 nM

## CN(C)CCCOc1ccc(-c2cnc3c(-c4ccnc5ccccc45)cnn3c2)cc1 [DMH3, N,N-dimethyl-3-(4-(3-(quinolin-4-yl)pyrazolo[1,5-a]pyrimidin-6-yl)phenoxy)propan-1-amine]
[1]; administered at 12-hpf
  Effect on ISV formation (words, no concentration given): did not have any detectible effect on ISV formation
[2]
  Dorsalization (EC100, μM): ~1 µM
[11]
  IC50: ~7 nM

## c1ccc(-c2cnn3cc(-c4ccc(OCCN5CCOCC5)cc4)cnc23)cc1 [DMH4, 4-(2-(4-(3-phenylpyrazolo[1,5-a]pyrimidin-6-yl)phenoxy)ethyl)morpholine]
[12]
  Effect on tubular network formation at 1 μM: effectively blocked angiogenesis; also recorded: blocked VEGF-induced tubular network formation
[1]; 1 μM
  Effect on ISV and SIV formation at 1 μM: disrupted both ISV and SIV formation
[1]; administered at 12-hpf
  Effect on ISV formation (words, no concentration given): caused significant defects in the ISV and the subintestinal vessel (SIV)
[2]; 50 μM, treated from 3-hpf
  Effect on dorsoventral axis at 50 μM: no effect on dorsoventral axis
[2]; administered at 3-hpf
  Effect on DV axis (words, no concentration given): no discernable effect on DV axis
[2]
  Dorsalization (EC100, μM): No (>50) μM
[3]; 50ng/ml VEGF165
  Effect on VEGF-stimulated Flk1 phosphorylation: effectively blocked VEGF-stimulated phosphorylation; also recorded: blocked VEGF-induced phosphorylation
[13]
  Effect on VEGF-stimulated Akt phosphorylation: effectively blocked VEGF-stimulated phosphorylation; also recorded: blocked VEGF-induced phosphorylation

## c1ccc2c(-c3cnn4cc(-c5ccc(N6CCNCC6)cc5)cnc34)ccnc2c1 [LDN-193189, reference compound]
[1]; 20 μM, administered at 12-hpf
  Effect on ISV formation at 20 μM: significantly inhibited ISV formation
Zebrafish embryos
  Early lethality at 20 μM: substantial early lethality
[2]
  Dorsalization (EC100, μM): 3 µM
